Source: ChEMBL document CHEMBL4406918, “Inhibitory Effects of Multivalent Polypeptides on the Proliferation and Metastasis of Breast Cancer Cells” (ACS Med Chem Lett, 2019)
Active and inactive are the calls of the source. The rule behind the calls is not given here. Where a SMILES comes first, the peptide text is derived from it.

Tests used:
[1] = system: 4T1; test: Antitumour activity against mouse 4T1 cells xenografted in BALB/c mouse assessed as reduction in size of lung tumor metastatic nodules at 10 mg/kg administered intratumorally and measured after 24 days by H and E staining based inverted optical microscopic method; format: functional, organism-based
Outline: (§1)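 After 6 doses of 10 mg/kg to 4T1 tumour-bearing BALB/c mice (saline control), lungs were photographed whole and examined histopathologically for the number and size of metastatic nodules.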

[2] = Toxicity in BALB/c mouse xenografted with mouse 4T1 cells assessed as induction of morphological lesions in spleen at 10 mg/kg administered intratumorally and measured after 24 days by H and E staining based inverted optical microscopic method; format: organism-based; conditions: in vivo, other, 576 h
[3] = system: 4T1; test: Induction of cell cycle arrest in mouse 4T1 cells assessed as accumulation at S phase at 0.4 mM incubated for 24 hrs by PI staining based flow cytometric analysis (Rvb =42.35%); format: functional
[4] = Stability in fetal bovine serum assessed as drug degradation measured for 12 hrs by RP-HPLC analysis; format: ADME, cell-free, Bos taurus; conditions: cattle, read-out: Drug degradation
Outline: (§2)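 Peptides incubated in serum for up to 12 h. Degradation is followed as the percentage of intact YSL remaining at time points including 4 and 12 h.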

[5] = Toxicity in BALB/c mouse xenografted with mouse 4T1 cells assessed as induction of morphological lesions in kidney at 10 mg/kg administered intratumorally and measured after 24 days by H and E staining based inverted optical microscopic method; format: organism-based; conditions: in vivo, other, 576 h
[6] = Toxicity in BALB/c mouse xenografted with mouse 4T1 cells assessed as change in serum creatinine level at 10 mg/kg administered intratumorally and measured after 24 days; format: organism-based; conditions: in vivo, other, 576 h
[7] = system: 4T1; test: Induction of apoptosis in mouse 4T1 cells at 0.8 mM incubated for 24 hrs by PI staining based inverted microscopic method; format: functional, cell-based
Outline: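 Live–dead staining of 4T1 cells after 24 h exposure, with PI uptake imaged microscopically. A higher 0.8 mM dose was also tested.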

[8] = Toxicity in BALB/c mouse xenografted with mouse 4T1 cells assessed as change in body weight at 10 mg/kg administered intratumorally and measured after 24 days; format: organism-based; conditions: in vivo, other, 576 h
Outline: (§3)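 BALB/c mice bearing subcutaneous 4T1 tumours received 6 doses of 10 mg/kg, with equal YSL-monomer molar amounts across compounds and saline as control. Tumour volume growth curves and body weights were tracked. Mean ± SD, n = 5.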

[9] = system: 4T1; test: Antiproliferative activity against mouse 4T1 cells at 0.1 mM incubated for 24 hrs by MTT assay; format: functional, cell-based
[10] = system: Erythrocyte; test: Hemolytic activity in BALB/c mouse RBC at 3.2 mM incubated for 2 hrs by UV-Vis spectrophotometric analysis; format: ADME, cell-based; conditions: 3200 µM
Outline: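 Hemolysis assay on red blood cells with dendrimers up to 3.2 mM. Result is expressed as hemolysis rate, with under 5% taken as acceptable.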

[11] = Toxicity in BALB/c mouse xenografted with mouse 4T1 cells assessed as induction of morphological lesions in heart at 10 mg/kg administered intratumorally and measured after 24 days by H and E staining based inverted optical microscopic method; format: organism-based; conditions: in vivo, other, 576 h
[12] = system: 4T1; test: Induction of cell cycle arrest in mouse 4T1 cells assessed as accumulation at G0/G1 phase at 0.4 mM incubated for 24 hrs by PI staining based flow cytometric analysis (reference value: 37.78%); format: functional
[13] = system: 4T1; test: Induction of cell cycle arrest in mouse 4T1 cells assessed as accumulation at G2/M phase at 0.4 mM incubated for 24 hrs by PI staining based flow cytometric analysis (reference value: 19.82%); format: functional
[14] = system: 4T1; test: Induction of apoptosis in mouse 4T1 cells assessed as necrotic cells at 0.4 mM incubated for 24 hrs by Annexin V-FITC/PI based FACS analysis (reference value: 0.47%); format: functional
[15] = system: 4T1; test: Antiproliferative activity against mouse 4T1 cells assessed as cell death at 0.2 mM incubated for 24 hrs by MTT assay relative to control; format: functional
Outline: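 Mouse 4T1 breast cancer cells exposed for 24 h (doses include 0.1 and 0.2 mM), then read by MTT for viability or cell death. Mean ± SD, n = 6.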

[16] = system: 4T1; test: Induction of apoptosis in mouse 4T1 cells assessed as late apoptotic cells at 0.4 mM incubated for 24 hrs by Annexin V-FITC/PI based FACS analysis (reference value: 6.62%); format: functional
[17] = system: 4T1; test: Antitumour activity against mouse 4T1 cells xenografted in BALB/c mouse assessed as increase in damage of tumor tissue at 10 mg/kg administered intratumorally and measured after 24 days by H and E staining based inverted optical microscopic method; format: functional, organism-based
Outline: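 Tumours from 4T1-bearing BALB/c mice given 6 doses of 10 mg/kg (saline control) were sectioned and stained with H&E, plus CD31, Ki-67 and TUNEL.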

[18] = system: 4T1; test: Antitumour activity against mouse 4T1 cells xenografted in BALB/c mouse assessed as reduction in number of lung tumor metastatic nodules at 10 mg/kg administered intratumorally and measured after 24 days by H and E staining based inverted optical microscopic method; format: functional, organism-based; outline: as §1
[19] = Stability in fetal bovine serum assessed as drug degradation measured for 4 hrs by RP-HPLC analysis; format: ADME, cell-free, Bos taurus; conditions: cattle, read-out: Drug degradation; outline: as §2
[20] = system: 4T1; test: Inhibition of metastasis in mouse 4T1 cells assessed as disruption in F-actin arrangement at 0.2 mM incubated for 24 hrs by Hoechst 33342 staining based confocal laser scanning microscopic method; format: functional, cell-based
Outline: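 After 24 h at 0.2 mM, 4T1 cells were stained for F-actin with Alexa Fluor 488 phalloidin and for nuclei with Hoechst 33342, then imaged by fluorescence for cytoskeletal arrangement and cell morphology.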

[21] = Toxicity in BALB/c mouse xenografted with mouse 4T1 cells assessed as induction of morphological lesions in liver at 10 mg/kg administered intratumorally and measured after 24 days by H and E staining based inverted optical microscopic method; format: organism-based; conditions: in vivo, other, 576 h
[22] = system: 4T1; test: Inhibition of cell migration in mouse 4T1 cells assessed as migration frequency at 0.2 mM incubated for 24 hrs by crystal violet staining based transwell assay relative to control; format: functional; parameters: scale not given: the % may be the effect or the level left
Outline: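 4T1 cells, Transwell migration with 24 h exposure to 0.2 mM. Migration rate comes from counting cells on the bottom of the porous membrane. Mean ± SD, n = 3.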

[23] = system: 4T1; test: Antiinvasive activity in mouse 4T1 cells assessed as inhibition of cell invasion at 0.2 mM incubated for 24 hrs by crystal violet staining based matrigel invasion assay relative to control; format: functional; conditions: 4T1, 24 h
Outline: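 4T1 cells, Matrigel-coated Transwell invasion with 0.2 mM compound. Invasion rate comes from counting cells on the underside of the Matrigel-coated porous membrane, relative to untreated control. Mean ± SD, n = 3.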

[24] = system: 4T1; test: Induction of apoptosis in mouse 4T1 cells assessed as early apoptotic cells at 0.4 mM incubated for 24 hrs by Annexin V-FITC/PI based FACS analysis (reference value: 0.76%); format: functional
[25] = system: 4T1; test: Induction of apoptosis in mouse 4T1 cells assessed as viable cells at 0.4 mM incubated for 24 hrs by Annexin V-FITC/PI based FACS analysis (reference value: 92.2%); format: functional; conditions: 4T1, 24 h, read-out: Activity
[26] = system: 4T1; test: Inhibition of cell migration in mouse 4T1 cells assessed as wound closure rate at 0.2 mM measured up to 36 hrs by inverted optical microscopic method based wound healing assay (reference value: 82%); format: functional; parameters: scale not given: the % may be the effect or the level left
[27] = Toxicity in BALB/c mouse xenografted with mouse 4T1 cells assessed as change in blood urea nitrogen level at 10 mg/kg administered intratumorally and measured after 24 days; format: organism-based; conditions: in vivo, other, 576 h
[28] = system: 4T1; test: Antitumour activity against mouse 4T1 cells xenografted in BALB/c mouse assessed as inhibition in tumor growth at 10 mg/kg administered intratumorally and measured every 3 days for 24 days; format: functional, organism-based; outline: as §3

SMILES: COC(=O)[C@H](CC(C)C)NC(=O)[C@H](CO)NC(=O)[C@@H](N)Cc1ccc(O)cc1 (H-Tyr-Ser-Leu-OMe)
- Activity [1]: Active
- Activity [2]: Non-Toxic
- Activity [3]: 42.35%
- metabolised at 12 h [4]: 100%
- Activity [5]: Non-Toxic
- Activity [6]: Non-Toxic
- Activity [7]: Active
- Activity [8]: Non-Toxic
- Activity [9]: inactive
- Activity [10]: Non-Toxic
- Activity [11]: Non-Toxic
- Activity [12]: 37.41%
- Activity [13]: 48.48%
- Activity [14]: 1.23%
- Activity [15]: 2%
- Activity [16]: 10.3%
- Activity [17]: Active
- Activity [18]: Active
- metabolised at 4 h [19]: 60%
- F-actin disruption (qualitative) [20]: Active
- Activity [21]: Non-Toxic
- Activity [22]: 82%
- inhibition at 200 µM [23]: 92%
- Activity [24]: 0.88%
- viability at 400 µM [25]: 87.6%
- Activity [26]: 80%
- Activity [27]: Non-Toxic
- Activity [28]: Active
